According to ChEMBL document CHEMBL1123696, “1H NMR study of degradation mechanisms of oxacephem derivatives with various 3'-substituents in alkaline solution” (J Med Chem, 1987):

How the values were obtained:
Format in all cases: ADME
[1] = Pseudo first order rate constant of the beta-lactam ring cleavage determined from 1H NMR spectra
Procedure, shortened: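 Oxacephem (about 1×10^-2 M initial) in 0.2 M deuteriated carbonate buffer, pD 10.4, μ = 0.5, held at 35 ± 0.5 °C. β-Lactam loss followed by 1H NMR with 64 acquisitions per spectrum. Pseudo-first-order constant from regression of residual oxacephem fraction against time in hours.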

[2] = Pseudo first order rate constant of the beta-lactam ring cleavage determined from UV spectra (pH 10, 35 degree C)
Procedure, shortened: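 Oxacephem at about 7.5×10^-5 M initial in 0.008 M carbonate buffer, μ = 0.1, 35.0 ± 0.2 °C. Loss of UV absorbance near 260 nm recorded continuously over time. Pseudo-first-order constant for β-lactam cleavage obtained by the Guggenheim method.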

[3] = Pseudo first order rate constant of the beta-lactam ring cleavage determined from 1H NMR spectra; value is corrected for parallel correction.
Procedure, shortened: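 Degradation in 0.2 M deuteriated carbonate buffer, pD 10.4, μ = 0.5, 35 °C, oxacephem about 1×10^-2 M. Time courses of parent and products were recorded by 1H NMR. Rate constants came from kinetic analysis of a parallel-reaction scheme fitted to the experimental curves, which separates the OH− contribution to β-lactam cleavage.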

SMILES | k obs [1] [h⁻¹] | k obs [2] [h⁻¹] | k obs [3] [h⁻¹]
CO[C@@]1(NC(=O)Cc2ccccc2)C(=O)N2C(C(=O)[O-])=C(COC(N)=O)COC21.[Na+] (some centres undefined) | 0.45 | 0.23 | 
CO[C@@]1(NC(=O)Cc2ccccc2)C(=O)N2C(C(=O)[O-])=C(CSc3nnnn3C)CO[C@@H]21.[Na+] | 0.192 | 0.204 | 
CO[C@@]1(NC(=O)Cc2ccccc2)C(=O)N2C(C(=O)[O-])=C(CO)CO[C@@H]21.[Na+] | 0.164 | 0.139 | 
COCC1=C(C(=O)[O-])N2C(=O)[C@](NC(=O)Cc3ccccc3)(OC)[C@H]2OC1.[Na+] | 0.204 | 0.144 | 
CO[C@@]1([N-]C(=O)Cc2ccccc2)C(=O)N2C(C(=O)[O-])=C(C[n+]3ccccc3)CO[C@@H]21.[Na+] | 1.39 | 1.26 | 
CO[C@@]1(NC(=O)Cc2ccccc2)C(=O)N2C(C(=O)[O-])=C(CC#N)CO[C@@H]21.[Na+] | 0.289 | 0.234 | 
CO[C@@]1(NC(=O)Cc2ccccc2)C(=O)N2C(C(=O)[O-])=C(COC(C)=O)CO[C@@H]21.[Na+] | 0.255 | 0.285 | 0.308
CO[C@@]1(NC(=O)Cc2ccccc2)C(=O)N2C(C(=O)[O-])=C(C)CO[C@@H]21.[Na+] | 0.0484 | 0.0346 | 
CO[C@@]1(NC(=O)Cc2ccccc2)C(=O)N2C(C(=O)[O-])=C(CSC)CO[C@@H]21.[Na+] | 0.11 | 0.101 | 
